Compound activity deposited in PubChem BioAssay by Sanford-Burnham Center for Chemical Genomics.
bIAP inh – blocks bovine intestinal alkaline phosphatase activity; purified bovine IAP, CDP-star luminescence, 30 min; inhibition, % at 20 µM; 190,000 tested, under 10 active; AID 1019;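 active = over 50% inhibition of intestinal alkaline phosphatase at 20 µM in the single-dose screen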
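System: Purified bovine intestinal alkaline phosphatase (IAP) enzyme | Input: IAP diluted 1/65,000,000 in the well | Also added: CDP-star chemiluminescent phosphatase substrate, 30 µM final | Dosing: 20 µM single dose | Times: Enzyme reaction for 30 min at room temperature | Detection: Luminescence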
hIAP activ – increases human intestinal alkaline phosphatase activity | P09923 | 0.16% of 330,000 active | purified human IAP, CDP-Star luminescence, 30 min; active compounds read high; 1 = vehicle-only enzyme, 0 = enzyme-free background | AID 2524 | activation factor at 10 µM;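 active = activation factor of the enzyme at least 2-fold when tested at 20 µM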
Target sequence (P09923 whole entry, looked up): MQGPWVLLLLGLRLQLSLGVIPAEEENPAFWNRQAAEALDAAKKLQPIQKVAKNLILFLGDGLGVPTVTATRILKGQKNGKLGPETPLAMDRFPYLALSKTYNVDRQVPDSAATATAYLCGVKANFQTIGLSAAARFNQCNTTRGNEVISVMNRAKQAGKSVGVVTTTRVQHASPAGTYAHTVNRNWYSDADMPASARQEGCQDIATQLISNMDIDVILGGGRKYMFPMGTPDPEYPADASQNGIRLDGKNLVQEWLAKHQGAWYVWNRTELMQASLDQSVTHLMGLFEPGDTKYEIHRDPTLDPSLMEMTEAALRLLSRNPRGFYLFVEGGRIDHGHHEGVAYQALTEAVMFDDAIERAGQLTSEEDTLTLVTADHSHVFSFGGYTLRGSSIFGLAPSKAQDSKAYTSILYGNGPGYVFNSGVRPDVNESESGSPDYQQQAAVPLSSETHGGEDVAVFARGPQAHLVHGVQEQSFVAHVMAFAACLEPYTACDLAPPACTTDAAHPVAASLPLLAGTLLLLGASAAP
mIAP inh – blocks mouse intestinal alkaline phosphatase; AID 2806; inhibition, % at 10 µM; 0.2% of 330,000 active; purified mouse IAP, CDP-Star luminescence, 30 min;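 active = inhibition of at least 40% at 10 µM in the primary screen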
bIAP activator – intestinal alkaline phosphatase (bovine) activation; purified bovine IAP, CDP-star luminescence, 30 min; active compounds read high; fold of DMSO-control signal, blank-subtracted; activation factor at 20 µM; 0.17% of 200,000 active;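 active = activation factor of 2 or more at 20 µM, a signal rise over negative controls twice the positive control's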
mIAP activ – increases mouse intestinal alkaline phosphatase activity | 0.24% of 330,000 active | muIAP, CDP-Star luminescence, 30 min; active compounds read high; 1 = vehicle-only enzyme signal, 0 = enzyme-free wells | AID 2805 | activation factor at 10 µM;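 active = activation factor of at least 2 at 20 µM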
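also added = chemiluminescent substrate CDP-Star | test system = mouse IAP enzyme | signal = chemiluminescence readout | compound = DMSO-dissolved test compounds | incubation = 30 min at room temperature | benchmarks = DMSO wells, no-enzyme wells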
hIAP block – human IAP inhibition; P09923; purified IAP, CDP-Star luminescence, 30 min; inhibition, % at 10 µM; 0.12% of 330,000 active; AID 2544;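 active = inhibition reaching a set limit with compound at 10 µM in the primary screen, cut at about 35% in these data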
mIAP inh confirm – mouse IAP inhibition confirmation; shares compounds with mIAP inh; purified mouse IAP, CDP-Star luminescence, 30 min; inhibition, % at 10 µM; 4.7% of 11,000 active;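 active = inhibition of at least 40% at 10 µM in either of the two replicates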
Each line names hits and unclear results; the compound was inactive in the other large screens (follow-up assays come after a bar, where shown). An excerpt weighted towards active compounds, which were near 0.79% of everything screened.

Cc1cc(C(=O)N/N=C/c2ccc([N+](=O)[O-])o2)c(C)o1	mIAP inh 47 (no result: bIAP inh, bIAP activator) | mIAP inh confirm 68
COc1cccc(-c2cccc(NC(=O)C3CCN(Cc4cnn(C)c4)CC3)c2)c1	none (no result: bIAP inh, bIAP activator)
CCN(C(=O)C(C)OC(=O)CCCNC(=O)c1ccc(Cl)cc1)c1ccccc1 (configuration not stated)	none (no result: bIAP inh, bIAP activator)
COc1ccc(C(=O)OCC(=O)NC2CCCCCC2)cc1OC	mIAP inh 58.2 (no result: bIAP inh, bIAP activator) | mIAP inh confirm 70.7
CC(C)(C)c1ccc(COC(=O)Nc2ccc(F)cc2)cc1	none
COc1ccc(CCNC(=O)C(=O)NCC2CCCN2S(=O)(=O)c2ccccc2)cc1OC (configuration not stated)	none (no result: bIAP inh, bIAP activator)
CCOc1ccccc1CNC(=O)CCNS(=O)(=O)c1ccc2[nH]c(=O)oc2c1	mIAP inh 61.4 (no result: bIAP inh, bIAP activator) | mIAP inh confirm 76.6
Nc1ncc2c(n1)-c1ccoc1CC2	mIAP inh 41 (no result: bIAP inh, bIAP activator) | mIAP inh confirm 56
N=C1S/C(=C\c2ccco2)C(=O)N1c1nccs1	mIAP inh 60 | mIAP inh confirm 65
CC(C)CNC(=S)NC1CC2CCCC(C1)N2Cc1ccco1 (configuration not stated)	none
C[C@H]1COC(=O)[C@@H](CC(=O)OC(C)(C)C)C/C=C\C[C@@H](CC(=O)N(CCO)Cc2ccccc2)C(=O)N1	none (no result: bIAP inh, bIAP activator)
CCOc1ccc(S(=O)(=O)Nc2ccc(C(=O)N3CCCC3)cc2)cc1C(N)=O	none (no result: bIAP inh, bIAP activator)
O=C(NCCCc1ccccc1)C1CC1	none (no result: bIAP inh, bIAP activator)
COc1ccc(NC(=O)N/C=C/c2ccc(Cl)cc2)cc1	none
C(=Nc1cccc2c(N=Cc3ccco3)cccc12)c1ccco1	mIAP inh 48 | mIAP inh confirm 41
Cc1ccc(CC2CC(=O)N(c3ccc(C)cc3)C2=O)cc1 (configuration not stated)	none
O=C(NNC(=O)c1cc2cc(Br)ccc2oc1=O)c1ccc(O)cc1O	mIAP inh 77 | mIAP inh confirm 82
CCCn1c(SC(C)C(=O)NCC2CCCO2)nc2sc3c(c2c1=O)CCC3 (configuration not stated)	none (no result: bIAP inh, bIAP activator)
CC[C@]12c3[nH]c4ccc(OC)cc4c3CCN1C(=O)C(CC(=O)NC(C)(C)C)C[C@@H]2C(=O)N1CCN(C(=O)c2ccco2)CC1 (some centres not stated)	none (no result: bIAP inh, hIAP activ, bIAP activator, hIAP block)
Cc1ccc(C)c(CN2CCC(CNC(=O)Nc3ccc(Cl)cc3)CC2)c1	mIAP activ 2.71 (no result: bIAP inh, bIAP activator) | mIAP inh confirm inactive
S=c1[nH]nc(-c2n[nH]c3c2CCC3)n1/N=C/C=C/c1ccco1	mIAP inh 49.6 (no result: bIAP inh, bIAP activator) | mIAP inh confirm 41.5
COc1cc(/C=N/NC(=O)c2cc(O)cc(O)c2)ccc1OC(=O)c1ccccc1	mIAP inh 50 (no result: bIAP inh, bIAP activator) | mIAP inh confirm 57
CN(CC(=O)Nc1ccc(F)c(F)c1)S(=O)(=O)c1cccc2cccnc12	none (no result: bIAP inh, bIAP activator)
O=C(O)c1ccc(CSc2n[nH]c(-c3ccco3)n2)cc1	mIAP inh 58 | mIAP inh confirm 86
CCCCNC(=O)C(C1CCCCC1)N(CCN(C)C)C(=O)CCCN1C(=O)NC(c2ccc(-c3ccccc3)cc2)C(C(=O)OCc2ccccc2)=C1C (configuration not stated)	mIAP activ 2.7 (no result: bIAP inh, hIAP activ, bIAP activator, hIAP block) | mIAP inh confirm inactive
CCOC(=O)c1ccc(NC(=O)NCCc2ccccc2OC)cc1	mIAP activ 2.8 | mIAP inh confirm inactive
O=C(CCCc1ccccc1)NC12CC3CC(CC(C3)C1)C2	none (no result: bIAP inh, bIAP activator)
COc1cc(/C=C2\SC(=S)N(NC(=O)c3cccnc3)C2=O)ccc1O	none (no result: bIAP inh, bIAP activator)
COc1ccc(C(=O)NCC(c2ccccc2)N2CCCC2)cc1S(=O)(=O)N1CCOCC1 (configuration not stated)	none (no result: bIAP inh, bIAP activator)
Oc1ccccc1N=N/C(=N/Nc1ccccc1O)c1ccccc1	none (no result: bIAP inh, bIAP activator)
O=C(O)c1ccc(NC(=S)NC2CCCCC2)cc1	none
O=C(Nc1ccc(F)cc1F)Nc1ccc(F)cc1F	none
Oc1c(C=C2N=c3ccccc3=N2)sc(=S)n1-c1ccc(F)cc1	none | mIAP inh confirm 38
O=C1NC(=Nc2ccc(O)cc2)S/C1=C\C=C\c1ccco1	mIAP inh 69 (no result: bIAP inh, bIAP activator) | mIAP inh confirm 88
N#Cc1c(SCC(=O)Nc2ccc(C(F)(F)F)cc2)sc2c(O)cc(=O)[nH]c12	none (no result: bIAP inh, bIAP activator)
CN(C)c1ccc(NC(=O)CSc2nnc(-c3ccco3)c(-c3ccco3)n2)cc1	mIAP inh 49 (no result: bIAP inh, bIAP activator) | mIAP inh confirm 60
COc1ccccc1NC(=S)NCCSc1ccc(C)cc1	none
CN(C)c1ccc(C(=O)Nc2ccc(S(=O)(=O)Nc3nccs3)cc2)cc1	none (no result: bIAP inh, bIAP activator)
COc1ccccc1NC(=O)C(C)OC(=O)CCCc1c[nH]c2ccccc12 (configuration not stated)	none (no result: bIAP inh, bIAP activator)
COc1ccc(/C=N/N2C(=O)CSC2=S)cc1	mIAP inh 47 | mIAP inh confirm 60
O=C(c1ccc2c(c1)OCO2)C1CCCN(C2CCN(CCc3ccccc3)CC2)C1 (configuration not stated)	none
O=C(NCCCCc1ccccc1)NC[C@@H]1CC[C@@H](Cc2ccc(-c3ccccc3)cc2)O1	mIAP activ 4.8 (no result: bIAP inh, hIAP activ, bIAP activator, hIAP block) | mIAP inh confirm inactive
O=C(N/N=C/c1ccc([N+](=O)[O-])o1)c1sc2ccccc2c1Cl	mIAP inh 42 (no result: bIAP inh, bIAP activator) | mIAP inh confirm 54
O=C(CSc1nnc(-c2ccco2)c(-c2ccco2)n1)c1ccccc1	mIAP inh 50 | mIAP inh confirm 51
CCN(Cc1ccccc1)S(=O)(=O)c1ccc(C(=O)N2CCN(c3nc4ccccc4s3)CC2)cc1	none
S=c1[nH]nc(-c2ccco2)n1/N=C/C=C/c1ccco1	mIAP inh 68.9 | mIAP inh confirm 69.5
O=C(CSc1nc2nn(-c3ccccc3)c(=O)c-2c2n1CCCCC2)c1ccc(O)c(O)c1	mIAP inh 76 (no result: bIAP inh, bIAP activator) | mIAP inh confirm 81
Cc1ccccc1NC(=O)CSc1nnc(-c2ccco2)c(-c2ccco2)n1	mIAP inh 52 | mIAP inh confirm 51
S=c1[nH]nc(-c2cc(-c3ccccc3)n[nH]2)n1/N=C/C=C/c1ccco1	mIAP inh 48.0 (no result: bIAP inh, bIAP activator) | mIAP inh confirm 46.9
COc1ccc(Cl)cc1NC(=S)NCCC(c1ccccc1)c1ccccc1	mIAP activ 4 | mIAP inh confirm inactive
COc1ccc(NC(=O)CCc2nnc3ccc(NCc4ccco4)nn23)cc1OC	none (no result: bIAP inh, bIAP activator)
COc1ccc(CN2C3CCCC2CC(NC(=O)Nc2ccccc2C)C3)cc1 (configuration not stated)	mIAP activ 2.98 | mIAP inh confirm inactive
Cc1ccccc1NC(=O)CSc1nc(=O)n(CCN2CCOCC2)c2c1CCCC2	none (no result: bIAP inh, bIAP activator)
O=C(NCc1ccco1)c1ccc(CS(=O)Cc2ccc(Cl)cc2)o1 (configuration not stated)	none (no result: bIAP inh, bIAP activator)
CC(C1CC2CCC1C2)N1CC(O)=C(c2nc3ccccc3[nH]2)C1=N (configuration not stated)	none (no result: bIAP inh, bIAP activator)
